Measured values from different studies.
Each line is one published result; the experiments were not run side by side.
CDK4: Cyclin-dependent kinase 4 (CDK4, Homo sapiens, UniProt P11802)
CDK4 with cyclin D3: Cyclin-dependent kinase 4, with cyclin D3 (CDK4, Homo sapiens, UniProt P11802)
CDK4 with cyclin D1: Cyclin-dependent kinase 4, with cyclin D1 (CDK4, Homo sapiens, UniProt P11802)

Compound | target | test | setting | quantity | result
CCOC(=O)[C@H]1Cc2c(cc([N+](=O)[O-])cc2[N+](=O)[O-])[C@@H](O)[C@@]12C(=O)Nc1ccc(Br)cc12 | CDK4 | cell-free assay, inhibitor, TR-FRET | 1 µM | inhibition | 76.3%
Cn1cncc1[C@@](O)(COc1ccc(C#N)cc1-c1ccc(OC(F)(F)F)cc1)c1ccc(C#N)cc1 | CDK4 with cyclin D3 | cell-free assay, competition with immobilised ligand | 1 µM | remaining binding | 92%
O=c1[nH]c2ccccc2n1C1CCN(Cc2ccc(-c3[nH]c4cc5ncnc5cc4nc3-c3ccccc3)cc2)CC1 | CDK4 with cyclin D1 | cell-free assay | 0.5 µM | remaining signal | 108%
N#CC1(c2ccccn2)CCN(Cc2cc(C(=O)O)c(=O)n3ccccc23)CC1 | CDK4 | cell-free assay, competition with immobilised ligand | 1 µM | remaining binding | 94%
CCOC(=O)[C@H]1Cc2c(cc([N+](=O)[O-])cc2[N+](=O)[O-])[C@@H](O)[C@@]12C(=O)Nc1c(F)cccc12 | CDK4 | cell-free assay, inhibitor, TR-FRET | 1 µM | inhibition | 52.6%
Cc1nn(C)cc1-c1nc2c(N3CCN(Cc4ccc(Cl)cc4)CC3)c(Cl)cnc2[nH]1 | CDK4 with cyclin D1 | binding, competition with immobilised ligand | 1 µM | remaining binding | 76%
Nc1ncc(-c2nc(N3CCOCC3)nc(N3CCOCC3)n2)c(C(F)F)n1 | CDK4 with cyclin D1 | binding, competition with immobilised ligand | 10 µM | remaining binding | 100%
CCOC(=O)[C@H]1Cc2c(cc([N+](=O)[O-])cc2[N+](=O)[O-])[C@H](O)[C@]12C(=O)Nc1cc(Cl)ccc12 | CDK4 | cell-free assay, inhibitor, TR-FRET | 1 µM | inhibition | 38.6%
CC(C)(C)c1cc(C=C(C#N)C#N)cc(Br)c1O | CDK4 with cyclin D3 | enzyme activity, inhibitor | 0.5 µM | remaining activity | 96.5%
